Calls of active or inactive are those of the source. No cut-off for these calls is given here.
Tests used:
[1] = molecular target: T1, Kappa-type opioid receptor (Homo sapiens, UniProt P41145); assay: Displacement of [3H]U69593 from human kappa opioid receptor expressed in CHO cells after 60 mins by scintillation counting; format: cell-based
Mu-type opioid receptor [2] = molecular target: T2, Mu-type opioid receptor (Homo sapiens, UniProt P35372); assay: Displacement of [3H]DAMGO from human mu opioid receptor expressed in CHO cells after 60 mins by scintillation counting; format: cell-based
[3] = molecular target: Delta-type opioid receptor (Homo sapiens, UniProt P41143); assay: Displacement of [3H]Naltrindole from human delta opioid receptor expressed in CHO cells after 3 hrs by scintillation counting; format: cell-based
Method in brief: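 Membranes from CHO cells expressing human κ, μ or δ opioid receptor were incubated with 12 compound concentrations and a receptor-selective radioligand at 25 °C in 50 mM Tris-HCl, pH 7.5. […] Nonspecific binding was defined with 10 μM naloxone. Ki reported as mean ± SEM, three experiments in triplicate.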

Homo sapiens [4] = species: Homo sapiens; assay: Selectivity ratio of Ki for human mu opioid receptor to Ki for human kappa opioid receptor
Homo sapiens [5] = species: Homo sapiens; assay: Selectivity ratio of Ki for human delta opioid receptor to Ki for human kappa opioid receptor
[6] = molecular target: T1, Kappa-type opioid receptor; assay: Agonist activity at human kappa opioid receptor expressed in CHO cells assessed as [35S]GTPgammaS binding by scintillation counting relative to control; format: functional, cell-based
Method in brief: (§1)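 Membranes from CHO cells stably expressing human κ (15 μg protein/tube) or μ (7.5 μg protein/tube) opioid receptor, grown in DMEM with 10% FBS at 37 °C, 5% CO2. Twelve agonist concentrations were incubated 60 min at 30 °C in 50 mM Tris-HCl, 3 mM MgCl2, 100 mM NaCl, 0.2 mM EGTA, pH 7.4, with 3 μM GDP and [35S]GTPγS. Filtration, then scintillation counting. Stimulation expressed as percent over basal; ≥3 experiments in triplicate.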

[7] = molecular target: T1, Kappa-type opioid receptor; assay: Antagonist activity at human kappa opioid receptor expressed in CHO cells assessed as […] in U50488-induced [35S]GTPgammaS binding by scintillation counting; format: functional, cell-based
Mu-type opioid receptor [8] = molecular target: T2, Mu-type opioid receptor; conditions: cho
Mu-type opioid receptor [9] = molecular target: T2, Mu-type opioid receptor; assay: Agonist activity at human mu opioid receptor expressed in CHO cells assessed as [35S]GTPgammaS binding by scintillation counting; format: functional, cell-based
Mu-type opioid receptor [10] = molecular target: T2, Mu-type opioid receptor
[11] = molecular target: T1, Kappa-type opioid receptor; assay: Agonist activity at human kappa opioid receptor expressed in CHO cells assessed as [35S]GTPgammaS binding by scintillation counting; format: functional, cell-based
Mu-type opioid receptor [12] = molecular target: T2, Mu-type opioid receptor; assay: Agonist activity at human mu opioid receptor expressed in CHO cells assessed as [35S]GTPgammaS binding by scintillation counting relative to control; format: functional, cell-based; method in brief: as §1
Mu-type opioid receptor [13] = molecular target: T2, Mu-type opioid receptor; assay: Antagonist activity at human mu opioid receptor expressed in CHO cells assessed as inhibition of DAMGO-induced [35S]GTPgammaS binding at 10 uM by scintillation counting; format: functional, cell-based

Sequence of Delta-type opioid receptor (P41143 whole entry): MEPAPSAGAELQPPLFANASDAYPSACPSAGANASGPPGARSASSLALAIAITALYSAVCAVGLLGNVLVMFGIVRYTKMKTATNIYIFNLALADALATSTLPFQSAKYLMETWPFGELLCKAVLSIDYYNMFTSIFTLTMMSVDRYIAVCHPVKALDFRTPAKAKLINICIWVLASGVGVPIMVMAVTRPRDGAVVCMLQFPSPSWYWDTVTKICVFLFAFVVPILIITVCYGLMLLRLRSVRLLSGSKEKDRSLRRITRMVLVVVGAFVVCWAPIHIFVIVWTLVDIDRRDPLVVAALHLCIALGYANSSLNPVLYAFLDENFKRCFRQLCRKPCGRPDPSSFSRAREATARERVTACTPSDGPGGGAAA
T2 sequence (P35372 whole entry): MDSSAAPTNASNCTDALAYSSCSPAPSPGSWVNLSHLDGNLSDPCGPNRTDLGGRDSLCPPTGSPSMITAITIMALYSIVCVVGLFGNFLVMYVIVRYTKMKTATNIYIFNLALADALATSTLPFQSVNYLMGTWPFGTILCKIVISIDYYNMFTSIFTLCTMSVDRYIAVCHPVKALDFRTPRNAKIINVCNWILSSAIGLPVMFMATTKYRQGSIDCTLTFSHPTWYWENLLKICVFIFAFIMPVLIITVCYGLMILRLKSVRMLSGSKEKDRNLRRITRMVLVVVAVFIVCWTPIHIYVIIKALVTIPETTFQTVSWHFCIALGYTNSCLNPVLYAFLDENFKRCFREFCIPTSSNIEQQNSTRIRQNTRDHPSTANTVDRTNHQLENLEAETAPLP
T1 sequence (P41145 whole entry): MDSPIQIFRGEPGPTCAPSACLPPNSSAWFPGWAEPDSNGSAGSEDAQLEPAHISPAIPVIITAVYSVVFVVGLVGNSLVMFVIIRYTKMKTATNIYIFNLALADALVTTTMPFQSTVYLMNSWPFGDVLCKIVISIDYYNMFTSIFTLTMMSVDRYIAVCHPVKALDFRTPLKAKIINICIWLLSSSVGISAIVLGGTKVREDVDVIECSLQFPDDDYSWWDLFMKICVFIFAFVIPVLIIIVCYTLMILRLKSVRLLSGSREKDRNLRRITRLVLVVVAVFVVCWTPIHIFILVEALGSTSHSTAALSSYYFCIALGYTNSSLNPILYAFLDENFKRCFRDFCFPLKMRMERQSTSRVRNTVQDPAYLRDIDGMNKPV

Compound	Ki [1] [nM]	Ki (Mu-type opioid receptor [2]) [nM]	Ki [3] [nM]	Ratio Ki (Homo sapiens [4])	Ratio Ki (Homo sapiens [5])	Emax [6] [%]	Activity [7]	IC50 (Mu-type opioid receptor [8])	EC50 (Mu-type opioid receptor [9]) [nM]	IC50 (Mu-type opioid receptor [10]) [nM]	EC50 [11] [nM]	Emax (Mu-type opioid receptor [12]) [%]	inhibition (Mu-type opioid receptor [13]) [%]
CC(=O)N(C)c1nc2cc3c(cc2s1)C[C@@H]1[C@@H]2CCCC[C@]32CCN1CC1CC1	6.9	110	1100	16	160	–	–	–	–	–	–	–	–
CCN(C(C)=O)c1nc2cc3c(cc2s1)C[C@@H]1[C@@H]2CCCC[C@]32CCN1CC1CC1	13	86	740	4	57	–	–	–	–	–	–	–	–
CCNc1nc2cc3c(cc2s1)C[C@@H]1[C@@H]2CCCC[C@]32CCN1CC1CC1	0.151	4.7	43	–	–	190	inactive	Not Active	–	–	–	–	–
Nc1nc2cc3c(cc2s1)C[C@@H]1[C@@H]2CCCC[C@]32CCN1CC1CCC1	–	–	–	9	290	–	inactive	–	> 1000	85	–	–	–
Nc1nc2cc3c(cc2s1)C[C@@H]1[C@@H]2CCCC[C@]32CCN1C[C@@H]1CCCO1	0.83	2.4	56	3	67	190	inactive	Not Active	71	–	14	120	–
COc1cccc(CNc2nc3cc4c(cc3s2)C[C@@H]2[C@@H]3CCCC[C@]43CCN2CC2CC2)c1	4.8	9.1	34	2	7	–	–	–	–	–	–	–	–
CN1CC[C@]23CCCC[C@H]2[C@H]1Cc1cc2sc(N)nc2cc13	–	–	–	0.17	30	–	–	–	–	–	–	–	–
Oc1ccc2c(c1)[C@@]13CCCC[C@H]1[C@@H](C2)N(CC1CC1)CC3	–	–	–	–	–	–	inactive	–	–	–	–	–	–
CC(=O)Nc1nc2cc3c(cc2s1)C[C@@H]1[C@@H]2CCCC[C@]32CCN1CC1CC1	13	57	750	4	58	–	–	–	–	–	–	–	–
CNc1nc2cc3c(cc2s1)C[C@@H]1[C@@H]2CCCC[C@]32CCN1CC1CCC1	2.4	1.8	47	1	20	–	–	–	–	–	–	–	–
Oc1cccc(CNc2nc3cc4c(cc3s2)C[C@@H]2[C@@H]3CCCC[C@]43CCN2CC2CC2)c1	3.5	9.9	29	3	8	–	–	–	–	–	–	–	–
CNc1nc2cc3c(cc2s1)C[C@@H]1[C@@H]2CCCC[C@]32CCN1CC1CC1	0.066	3	25	–	–	82	inactive	Not Active	47	–	14	–	–
FC(F)(F)CNc1nc2cc3c(cc2s1)C[C@@H]1[C@@H]2CCCC[C@]32CCN1CC1CC1	0.84	21	180	25	210	120	inactive	–	–	–	120	–	–
c1ccc(CNc2nc3cc4c(cc3s2)C[C@@H]2[C@@H]3CCCC[C@]43CCN2CC2CC2)cc1	2.1	10	41	5	20	–	–	–	–	–	–	–	–
CC(=O)Nc1nc2cc3c(cc2s1)C[C@@H]1[C@@H]2CCCC[C@]32CCN1CCCF	1.2	15	220	13	180	–	–	–	–	–	–	–	–
CNc1nc2cc3c(cc2s1)C[C@@H]1[C@@H]2CCCC[C@]32CCN1CCCF	0.71	7.4	50	–	–	170	inactive	Not Active	–	–	–	–	–
CN(C)c1nc2cc3c(cc2s1)C[C@@H]1[C@@H]2CCCC[C@]32CCN1CCCF	11	76	420	7	38	–	–	–	–	–	–	–	–
CN(C)c1nc2cc3c(cc2s1)C[C@@H]1[C@@H]2CCCC[C@]32CCN1CC1CC1	0.45	10	65	22	140	110	inactive	–	140	–	46	57	40
Nc1nc2cc3c(cc2s1)C[C@@H]1[C@@H]2CCCC[C@]32CCN1CC1CC1	–	–	–	30	590	–	inactive	Not Active	–	–	–	–	–
CCNc1nc2cc3c(cc2s1)C[C@@H]1[C@@H]2CCCC[C@]32CCN1CC1CCC1	3.7	1.1	91	0.3	25	–	–	–	–	–	–	–	–
CCNC(=S)Nc1nc2cc3c(cc2s1)C[C@@H]1[C@@H]2CCCC[C@]32CCN1CC1CC1	18	130	150	7	8	–	–	–	–	–	–	–	–
Nc1nc2cc3c(cc2s1)C[C@@H]1[C@@H]2CCCC[C@]32CCN1CCCF	0.3	2.7	54	9	180	100	inactive	–	130	–	32	65	40
c1ccc(Nc2nc3cc4c(cc3s2)C[C@@H]2[C@@H]3CCCC[C@]43CCN2CC2CC2)cc1	21	180	140	9	7	–	–	–	–	–	–	–	–
CCCNc1nc2cc3c(cc2s1)C[C@@H]1[C@@H]2CCCC[C@]32CCN1CC1CC1	1.6	17	79	11	49	–	–	–	–	–	–	–	–
c1ccc(Nc2nc3cc4c(cc3s2)C[C@@H]2[C@@H]3CCCC[C@]43CCN2CC2CC2)nc1	95	610	> 10000	6	–	–	–	–	–	–	–	–	–
Nc1nc2cc3c(cc2o1)[C@@]12CCCC[C@H]1[C@@H](C3)N(CC1CC1)CC2	–	–	–	3	> 192	–	–	–	–	–	–	–	–
CCNc1nc2cc3c(cc2s1)C[C@@H]1[C@@H]2CCCC[C@]32CCN1CCCF	0.94	4	76	–	–	150	inactive	Not Active	240	–	89	–	–
CCCNc1nc2cc3c(cc2s1)C[C@@H]1[C@@H]2CCCC[C@]32CCN1CCCF	5.8	24	120	4	21	–	–	–	–	–	–	–	–
